Experimental data as given in ChEMBL document CHEMBL2346629, “Discovery and characterization of novel allosteric FAK inhibitors” (Eur J Med Chem, 2013).

Legend:
[1] = tested on: Platelet-derived growth factor receptor alpha (Homo sapiens), P16234 [T674I]; assay: Inhibition of PDGFRa T674I mutant (unknown origin) using [gamma-33P]ATP assessed as residual activity at 3 uM
[2] = target: Mitogen-activated protein kinase 12 (Homo sapiens) (UniProt P53778); assay: Inhibition of P38g (unknown origin) using [gamma-33P]ATP assessed as residual activity at 3 uM
[3] = target: Mitogen-activated protein kinase 13 (Homo sapiens) (UniProt O15264); assay: Inhibition of P38d (unknown origin) using [gamma-33P]ATP assessed as residual activity at 3 uM
[4] = target: Muscle, skeletal receptor tyrosine-protein kinase (Homo sapiens) (UniProt O15146); assay: Inhibition of MUSK (unknown origin) using [gamma-33P]ATP assessed as residual activity at 3 uM
[5] = target: Serine/threonine-protein kinase 4 (Homo sapiens) (UniProt Q13043); assay: Inhibition of MST1 (unknown origin) using [gamma-33P]ATP assessed as residual activity at 3 uM
[6] = target: Myosin light chain kinase 2, skeletal/cardiac muscle (Homo sapiens) (UniProt Q9H1R3); assay: Inhibition of MLCK2 (unknown origin) using [gamma-33P]ATP assessed as residual activity at 3 uM
How it was run: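 Contract radiometric panel screen of 288 kinases (261 wild-type, 27 mutant). Inhibition was read by [gamma-33P]ATP radioactivity incorporation.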

[7] = target: Casein kinase II subunit alpha (Homo sapiens) (UniProt P68400); assay: Inhibition of CK2a (unknown origin) using [gamma-33P]ATP assessed as residual activity at 3 uM
How it was run: (§1)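 Reaction Biology HotSpot radiometric profiling panel of 288 kinases (261 wild-type, 27 mutant). Kinase activity was read out by incorporation of [γ-33P]ATP.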

[8] = target: Serine/threonine-protein kinase Chk2 (Homo sapiens, UniProt O96017); assay: Inhibition of CHK2 (unknown origin) using [gamma-33P]ATP assessed as residual activity at 3 uM
[9] = target: Serine/threonine-protein kinase BRSK2 (Homo sapiens) (UniProt Q8IWQ3); assay: Inhibition of BRSK2 (unknown origin) using [gamma-33P]ATP assessed as residual activity at 3 uM
How it was run: (§2)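 Radiometric profiling across 288 kinases (261 wild-type, 27 mutant), run as an outsourced service. Inhibition read out as [gamma-33P]ATP incorporation into substrate.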

[10] = tested on: Fibroblast growth factor receptor 1 (Homo sapiens), P11362 [V561M]; assay: Inhibition of FGFR1 V561M mutant (unknown origin) using [gamma-33P]ATP assessed as residual activity at 3 uM; how it was run: as §1
[11] = tested on: Epidermal growth factor receptor (Homo sapiens), P00533 [L861Q]; assay: Inhibition of EGFR L861Q mutant(unknown origin) using [gamma-33P]ATP assessed as residual activity at 3 uM; assay type: protein assay; how it was run: as §1
[12] = tested on: Epidermal growth factor receptor (Homo sapiens), P00533 [L858R]; assay: Inhibition of EGFR L858R mutant (unknown origin) using [gamma-33P]ATP assessed as residual activity at 3 uM; assay type: protein assay; how it was run: as §1
[13] = tested on: Mast/stem cell growth factor receptor Kit (Homo sapiens), P10721 [D816H]; assay: Inhibition of c-Kit D816H mutant (unknown origin) using [gamma-33P]ATP assessed as residual activity at 3 uM
[14] = target: Serine/threonine-protein kinase STK11 (Homo sapiens) (UniProt Q15831); assay: Inhibition of LKB1 (unknown origin) using [gamma-33P]ATP assessed as residual activity at 3 uM
How it was run: (§3)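 Radiometric kinase profiling service covering 288 kinases (261 wild-type, 27 mutant). Inhibition was read as incorporation from [γ-³³P]ATP.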

[15] = target: Mitogen-activated protein kinase 9 (Homo sapiens) (UniProt P45984); assay: Inhibition of JNK2a2 (unknown origin) using [gamma-33P]ATP assessed as residual activity at 3 uM; how it was run: as §3
[16] = target: Tyrosine-protein kinase JAK3 (Homo sapiens) (UniProt P52333); assay: Inhibition of JAK3 (unknown origin) using [gamma-33P]ATP assessed as residual activity at 3 uM; how it was run: as §3
[17] = target: Insulin receptor-related protein (Homo sapiens) (UniProt P14616); assay: Inhibition of IRR (unknown origin) using [gamma-33P]ATP assessed as residual activity at 3 uM; how it was run: as §3
[18] = target: Serine/threonine-protein kinase A-Raf (Homo sapiens) (UniProt P10398); assay: Inhibition of ARAF (unknown origin) using [gamma-33P]ATP assessed as residual activity at 3 uM; how it was run: as §2
[19] = target: Activin receptor type-1B (Homo sapiens) (UniProt P36896); assay: Inhibition of ALK4 (unknown origin) using [gamma-33P]ATP assessed as residual activity at 3 uM; how it was run: as §2
[20] = target: Angiopoietin-1 receptor (Homo sapiens) (UniProt Q02763); assay: Inhibition of TIE2 (unknown origin) using [gamma-33P]ATP assessed as residual activity at 3 uM
[21] = target: Tyrosine-protein kinase Tec (Homo sapiens) (UniProt P42680); assay: Inhibition of TEC (unknown origin) using [gamma-33P]ATP assessed as residual activity at 3 uM
[22] = target: Serine/threonine-protein kinase TAO3 (Homo sapiens) (UniProt Q9H2K8); assay: Inhibition of TAOK3 (unknown origin) using [gamma-33P]ATP assessed as residual activity at 3 uM
[23] = target: Tyrosine-protein kinase SYK (Homo sapiens) (UniProt P43405); assay: Inhibition of SYK (unknown origin) using [gamma-33P]ATP assessed as residual activity at 3 uM
[24] = target: SRSF protein kinase 1 (Homo sapiens) (UniProt Q96SB4); assay: Inhibition of SRPK1 (unknown origin) using [gamma-33P]ATP assessed as residual activity at 3 uM
[25] = target: Vascular endothelial growth factor receptor 3 (Homo sapiens) (UniProt P35916); assay: Inhibition of FLT4 (unknown origin) using [gamma-33P]ATP assessed as residual activity at 3 uM; how it was run: as §3
[26] = target: Tyrosine-protein kinase Fgr (Homo sapiens, UniProt P09769); assay: Inhibition of FGR (unknown origin) using [gamma-33P]ATP assessed as residual activity at 3 uM
[27] = target: Serine/threonine-protein kinase PLK1 (Homo sapiens) (UniProt P53350); assay: Inhibition of PLK1 (unknown origin) using [gamma-33P]ATP assessed as residual activity at 3 uM
[28] = target: Serine/threonine-protein kinase N2 (Homo sapiens) (UniProt Q16513); assay: Inhibition of PKN2 (unknown origin) using [gamma-33P]ATP assessed as residual activity at 3 uM
[29] = target: Protein kinase C epsilon type (Homo sapiens) (UniProt Q02156); assay: Inhibition of PKCepsilon (unknown origin) using [gamma-33P]ATP assessed as residual activity at 3 uM
[30] = target: Eukaryotic elongation factor 2 kinase (Homo sapiens) (UniProt O00418); assay: Inhibition of EEF2K (unknown origin) using [gamma-33P]ATP assessed as residual activity at 3 uM; how it was run: as §1
[31] = target: Hepatocyte growth factor receptor (Homo sapiens) (UniProt P08581); assay: Inhibition of c-MET (unknown origin) using [gamma-33P]ATP assessed as residual activity at 3 uM

Insulin receptor-related protein (Homo sapiens), sequence (P14616 27-742 limits assumed): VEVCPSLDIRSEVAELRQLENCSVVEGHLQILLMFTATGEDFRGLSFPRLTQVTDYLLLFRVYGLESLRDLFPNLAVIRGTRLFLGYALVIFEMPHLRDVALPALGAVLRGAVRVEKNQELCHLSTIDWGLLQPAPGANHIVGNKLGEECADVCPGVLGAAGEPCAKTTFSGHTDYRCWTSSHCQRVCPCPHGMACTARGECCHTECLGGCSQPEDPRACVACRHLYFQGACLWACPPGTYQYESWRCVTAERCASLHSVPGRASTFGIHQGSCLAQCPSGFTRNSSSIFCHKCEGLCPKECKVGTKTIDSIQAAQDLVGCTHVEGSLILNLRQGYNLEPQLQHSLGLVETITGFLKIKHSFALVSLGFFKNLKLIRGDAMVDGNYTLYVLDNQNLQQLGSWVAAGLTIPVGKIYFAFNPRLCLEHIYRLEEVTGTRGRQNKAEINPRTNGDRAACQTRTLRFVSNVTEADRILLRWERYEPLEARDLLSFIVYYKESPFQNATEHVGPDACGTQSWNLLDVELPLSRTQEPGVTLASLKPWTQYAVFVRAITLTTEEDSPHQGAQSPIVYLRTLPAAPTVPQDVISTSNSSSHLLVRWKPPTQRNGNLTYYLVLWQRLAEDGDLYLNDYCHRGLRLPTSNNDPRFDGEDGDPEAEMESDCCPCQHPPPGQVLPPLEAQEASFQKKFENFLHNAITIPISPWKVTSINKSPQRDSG
Insulin receptor-related protein (Homo sapiens), sequence (P14616 747-1297 limits assumed): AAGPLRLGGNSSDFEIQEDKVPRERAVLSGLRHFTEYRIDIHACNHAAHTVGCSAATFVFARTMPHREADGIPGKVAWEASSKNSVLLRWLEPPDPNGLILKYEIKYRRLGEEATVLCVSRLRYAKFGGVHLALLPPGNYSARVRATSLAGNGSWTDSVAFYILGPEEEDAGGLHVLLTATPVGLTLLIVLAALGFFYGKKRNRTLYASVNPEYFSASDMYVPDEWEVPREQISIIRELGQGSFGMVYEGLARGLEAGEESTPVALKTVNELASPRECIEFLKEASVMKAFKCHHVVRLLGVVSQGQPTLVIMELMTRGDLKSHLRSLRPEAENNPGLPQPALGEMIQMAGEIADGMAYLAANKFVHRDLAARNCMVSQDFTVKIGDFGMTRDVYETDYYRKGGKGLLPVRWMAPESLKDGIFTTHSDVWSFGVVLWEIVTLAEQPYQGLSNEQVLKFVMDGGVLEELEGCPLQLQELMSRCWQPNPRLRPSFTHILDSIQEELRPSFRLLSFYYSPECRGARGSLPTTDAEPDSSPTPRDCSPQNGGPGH
Tyrosine-protein kinase Tec (Homo sapiens), sequence (P42680 whole entry): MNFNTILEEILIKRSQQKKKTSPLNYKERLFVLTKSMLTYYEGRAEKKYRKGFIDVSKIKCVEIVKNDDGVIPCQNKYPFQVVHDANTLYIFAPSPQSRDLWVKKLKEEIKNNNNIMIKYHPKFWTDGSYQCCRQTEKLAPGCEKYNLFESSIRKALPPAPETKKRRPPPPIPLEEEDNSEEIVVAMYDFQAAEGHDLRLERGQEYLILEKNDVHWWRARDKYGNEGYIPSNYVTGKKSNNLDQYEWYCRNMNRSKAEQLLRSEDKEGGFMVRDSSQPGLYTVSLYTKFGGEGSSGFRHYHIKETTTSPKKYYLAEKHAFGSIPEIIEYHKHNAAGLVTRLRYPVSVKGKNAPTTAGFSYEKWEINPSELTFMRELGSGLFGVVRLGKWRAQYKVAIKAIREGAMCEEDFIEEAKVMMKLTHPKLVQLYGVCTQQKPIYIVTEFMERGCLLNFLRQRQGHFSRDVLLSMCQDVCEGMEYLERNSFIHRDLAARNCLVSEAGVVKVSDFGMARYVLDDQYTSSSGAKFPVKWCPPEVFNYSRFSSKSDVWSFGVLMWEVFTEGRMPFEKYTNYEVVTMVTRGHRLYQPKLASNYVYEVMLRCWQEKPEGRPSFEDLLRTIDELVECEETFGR
Mitogen-activated protein kinase 13 (Homo sapiens), sequence (O15264 whole entry): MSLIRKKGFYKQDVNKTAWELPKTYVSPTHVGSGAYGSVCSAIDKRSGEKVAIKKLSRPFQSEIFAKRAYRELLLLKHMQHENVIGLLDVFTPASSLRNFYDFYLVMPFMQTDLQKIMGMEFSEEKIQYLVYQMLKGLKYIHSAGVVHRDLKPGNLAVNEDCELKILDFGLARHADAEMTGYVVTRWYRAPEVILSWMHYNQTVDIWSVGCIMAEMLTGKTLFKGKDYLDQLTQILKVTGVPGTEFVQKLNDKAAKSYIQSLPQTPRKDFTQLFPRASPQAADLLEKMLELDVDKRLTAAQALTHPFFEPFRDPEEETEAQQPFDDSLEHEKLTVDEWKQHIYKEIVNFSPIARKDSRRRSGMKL
Serine/threonine-protein kinase PLK1 (Homo sapiens), sequence (P53350 whole entry): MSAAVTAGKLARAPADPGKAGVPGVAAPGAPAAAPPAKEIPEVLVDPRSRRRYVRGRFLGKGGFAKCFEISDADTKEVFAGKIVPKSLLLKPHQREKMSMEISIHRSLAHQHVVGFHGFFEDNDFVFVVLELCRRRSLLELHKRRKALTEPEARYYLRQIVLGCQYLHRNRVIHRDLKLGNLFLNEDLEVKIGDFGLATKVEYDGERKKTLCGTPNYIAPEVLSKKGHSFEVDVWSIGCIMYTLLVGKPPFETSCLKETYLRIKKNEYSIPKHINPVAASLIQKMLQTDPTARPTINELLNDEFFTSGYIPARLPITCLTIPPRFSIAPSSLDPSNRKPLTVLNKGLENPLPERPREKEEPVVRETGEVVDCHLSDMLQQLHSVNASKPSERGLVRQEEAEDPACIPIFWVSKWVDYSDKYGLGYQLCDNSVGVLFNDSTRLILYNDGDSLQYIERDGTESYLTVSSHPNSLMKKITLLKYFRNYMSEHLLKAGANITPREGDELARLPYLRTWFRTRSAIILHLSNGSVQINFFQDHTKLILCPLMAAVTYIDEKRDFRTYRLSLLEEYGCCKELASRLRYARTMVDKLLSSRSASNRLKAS
Mast/stem cell growth factor receptor Kit (Homo sapiens), P10721 [D816H], sequence (P10721 whole entry D816H): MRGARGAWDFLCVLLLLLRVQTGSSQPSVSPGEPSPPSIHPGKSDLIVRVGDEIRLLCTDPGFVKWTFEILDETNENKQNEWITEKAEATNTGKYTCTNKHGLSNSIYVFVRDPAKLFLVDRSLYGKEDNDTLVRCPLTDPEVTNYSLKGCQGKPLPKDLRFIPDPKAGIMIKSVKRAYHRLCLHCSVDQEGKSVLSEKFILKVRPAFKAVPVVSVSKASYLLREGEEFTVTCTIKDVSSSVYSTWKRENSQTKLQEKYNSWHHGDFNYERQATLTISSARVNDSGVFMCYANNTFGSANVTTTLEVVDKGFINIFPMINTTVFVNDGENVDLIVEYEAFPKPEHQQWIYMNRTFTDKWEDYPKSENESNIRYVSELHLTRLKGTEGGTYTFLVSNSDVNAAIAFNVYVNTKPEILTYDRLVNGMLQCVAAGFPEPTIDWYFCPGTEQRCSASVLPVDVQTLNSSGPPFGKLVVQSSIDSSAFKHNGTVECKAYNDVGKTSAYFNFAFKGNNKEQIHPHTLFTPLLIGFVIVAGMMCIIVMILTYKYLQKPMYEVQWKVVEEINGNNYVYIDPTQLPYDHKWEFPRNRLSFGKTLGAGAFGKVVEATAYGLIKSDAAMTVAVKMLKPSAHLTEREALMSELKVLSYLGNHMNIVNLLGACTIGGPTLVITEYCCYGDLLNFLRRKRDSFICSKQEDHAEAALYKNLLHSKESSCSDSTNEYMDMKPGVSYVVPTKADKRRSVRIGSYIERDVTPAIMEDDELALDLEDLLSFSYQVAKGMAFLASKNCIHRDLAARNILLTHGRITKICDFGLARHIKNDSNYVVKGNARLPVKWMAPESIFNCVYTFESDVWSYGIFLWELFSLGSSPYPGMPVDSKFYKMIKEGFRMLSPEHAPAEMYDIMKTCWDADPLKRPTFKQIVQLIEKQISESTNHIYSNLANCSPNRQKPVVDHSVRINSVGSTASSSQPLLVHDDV
Serine/threonine-protein kinase Chk2, sequence (O96017 whole entry): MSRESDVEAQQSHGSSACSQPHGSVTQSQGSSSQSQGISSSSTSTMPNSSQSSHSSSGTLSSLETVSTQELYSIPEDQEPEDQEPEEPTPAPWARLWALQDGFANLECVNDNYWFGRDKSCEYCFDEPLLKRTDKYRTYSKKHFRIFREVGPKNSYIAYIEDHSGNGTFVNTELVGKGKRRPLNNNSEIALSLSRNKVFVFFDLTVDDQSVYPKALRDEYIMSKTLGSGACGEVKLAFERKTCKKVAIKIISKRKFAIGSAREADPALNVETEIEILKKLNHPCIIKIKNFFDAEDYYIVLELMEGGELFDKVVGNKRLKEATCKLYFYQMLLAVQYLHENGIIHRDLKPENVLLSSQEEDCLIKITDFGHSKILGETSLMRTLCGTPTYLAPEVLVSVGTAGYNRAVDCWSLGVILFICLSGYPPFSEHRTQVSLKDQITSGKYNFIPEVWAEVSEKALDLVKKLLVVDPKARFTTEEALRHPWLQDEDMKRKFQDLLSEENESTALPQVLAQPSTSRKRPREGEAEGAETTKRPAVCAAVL
Mitogen-activated protein kinase 9 (Homo sapiens), sequence (P45984 whole entry, looked up): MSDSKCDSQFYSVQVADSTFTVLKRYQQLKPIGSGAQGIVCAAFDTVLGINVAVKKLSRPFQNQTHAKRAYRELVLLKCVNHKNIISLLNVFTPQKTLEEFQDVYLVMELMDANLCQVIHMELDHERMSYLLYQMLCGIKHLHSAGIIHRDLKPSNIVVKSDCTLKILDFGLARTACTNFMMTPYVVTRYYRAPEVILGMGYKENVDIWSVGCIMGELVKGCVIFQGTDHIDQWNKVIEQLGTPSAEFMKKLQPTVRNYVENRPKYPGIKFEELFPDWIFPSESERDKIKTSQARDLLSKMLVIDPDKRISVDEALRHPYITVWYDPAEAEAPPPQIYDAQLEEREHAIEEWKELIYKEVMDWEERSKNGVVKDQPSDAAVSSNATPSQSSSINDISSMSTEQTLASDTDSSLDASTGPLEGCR

CCc1ccc(-c2ccc3c(c2)-c2[nH]ncc2S(=O)(=O)N3C)cc1 gave an Activity [1] of 91%, an Activity [2] of 101% and an Activity [3] of 103%. The Activity [4] was 68%, the Activity [5] was 87% and the Activity [6] was 96%. The Activity [7] was 89%, the Activity [8] was 50% and the Activity [9] was 93%. It also gave an Activity [10] of 98%, an Activity [11] of 106% and an Activity [12] of 95%. For the same compound, the Activity [13] was 52%, the Activity [14] was 98% and the Activity [15] was 98%. It also gave an Activity [16] of 94%, an Activity [17] of 100% and an Activity [18] of 100%. For the same compound, the Activity [19] was 94%, the Activity [20] was 91% and the Activity [21] was 102%. It also gave an Activity [22] of 103%, an Activity [23] of 72% and an Activity [24] of 90%. It also gave an Activity [25] of 80%, an Activity [26] of 47% and an Activity [27] of 96%. It also gave an Activity [28] of 91%, an Activity [29] of 97% and an Activity [30] of 104%. The Activity [31] was 88%.
